Laboratory results: ChEMBL document CHEMBL1157562, “Piperazinyl glutamate pyridines as potent orally bioavailable P2Y12 antagonists for inhibition of platelet aggregation” (J Med Chem, 2010)

What was measured:
P2Y purinoceptor 12 = P2Y purinoceptor 12 (Homo sapiens, UniProt Q9H244); test: Displacement of [33P]ADP from human recombinant P2Y12 receptor expressed in CHO cells; format: cell-based
In short: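 Washed membranes from CHO cells expressing synthetic human P2Y12, incubated 1 h at room temperature with 0.2 nM 33P-MeSADP in 50 mM Tris/100 mM NaCl/1 mM EDTA. Compound was tested as a 7-point 3-fold series in triplicate. Nonspecific binding was defined with 300 nM 2-MeSADP, followed by filtration.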

[1] = Antiplatelet aggregation activity against adenosine diphosphate-induced human platelet rich plasma assessed as inhibition of platelet aggregation by turbidimetric method; format: functional; settings: Homo sapiens, Platelet, Plasma
In short: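 Human PRP, prepared by two-step centrifugation and adjusted to 330 000 platelets/μL with PPP. Compound was preincubated 5 min at 37 °C in 0.5% DMSO, then 20 μM ADP was added. OD626 was read kinetically for 15 min at 37 °C with mixing between reads.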

Platelet = test: Relative potency, ratio of IC50 for drug to IC50 for AZD-6140 for platelet aggregation in human platelet rich plasma; format: functional

Chain of P2Y purinoceptor 12 (Q9H244 whole entry): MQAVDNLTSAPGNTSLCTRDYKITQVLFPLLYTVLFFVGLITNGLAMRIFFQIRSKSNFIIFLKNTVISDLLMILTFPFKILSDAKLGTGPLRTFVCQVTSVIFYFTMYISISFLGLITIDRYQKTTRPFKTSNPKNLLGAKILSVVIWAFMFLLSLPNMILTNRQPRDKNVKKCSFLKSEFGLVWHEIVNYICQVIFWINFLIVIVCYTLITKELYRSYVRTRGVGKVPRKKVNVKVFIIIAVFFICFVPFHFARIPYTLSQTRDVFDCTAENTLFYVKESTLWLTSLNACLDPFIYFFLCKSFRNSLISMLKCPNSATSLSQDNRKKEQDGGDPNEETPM

SMILES	Ki (P2Y purinoceptor 12) [nM]	IC50 [1] [nM]	Ratio IC50 (Platelet)
CCCCCOC(=O)N1CCN(C(=O)[C@H](CCC(=O)O)NC(=O)c2cc(NC(=O)NCC(=O)N(C)C)cc(-c3ccccc3)n2)CC1	4.7	3400	3.9
CCCCCOC(=O)N1CCN(C(=O)[C@H](CCC(=O)O)NC(=O)c2cc(N3CCC(COCCC)CC3)cc(-c3ccccc3)n2)CC1	22	8900	12
CCCCCOC(=O)N1CCN(C(=O)[C@H](CCC(=O)O)NC(=O)c2cc(CCCCO)cc(-c3ccccc3)n2)CC1	3.6	3200	4.2
CCCCCOC(=O)N1CCN(C(=O)[C@H](CCC(=O)O)NC(=O)c2cc(C(=O)NCC)cc(-c3ccccc3)n2)CC1	13	9700	13
CCOC(=O)N1CCN(C(=O)[C@H](CCC(=O)O)NC(=O)c2cc(N3CCC(N)CC3)cc(-c3ccccc3)n2)CC1	10	2800	8.1
CCCCCCOC(=O)N1CCN(C(=O)[C@H](CCC(=O)O)NC(=O)c2cc(OCCOC)cc(-c3ccccc3)n2)CC1	14	8300	7.1
CCCCCOC(=O)N1CCN(C(=O)[C@H](CCC(=O)O)NC(=O)c2cc(NC(=O)N3CCN(C)CC3)cc(-c3ccccc3)n2)CC1	3.2	11000	7.2
CCCCCOC(=O)N1CCN(C(=O)[C@H](CCC(=O)O)NC(=O)c2cc(NC(=O)OCC3CCNCC3)cc(-c3ccccc3)n2)CC1	1.7	5800	3.7
CCCCCOC(=O)N1CCN(C(=O)[C@H](CCC(=O)O)NC(=O)c2cc(N3CCC(N4CCOCC4)CC3)cc(-c3ccccc3)n2)CC1	10	2000	0.95
CCCCCOC(=O)N1CCN(C(=O)[C@H](CCC(=O)O)NC(=O)c2cc(OC(=O)N(C)C3CCOC3)cc(-c3ccccc3)n2)CC1 (stereo partly specified)	2.3	470	0.59
CCOC(=O)N1CCN(C(=O)[C@H](CCC(=O)O)NC(=O)c2cc(NCCO)cc(-c3ccccc3)n2)CC1	117	12000	14
CCCCCOC(=O)N1CCN(C(=O)[C@H](CCC(=O)O)NC(=O)c2cc(CCC(=O)N(C)C)cc(-c3ccccc3)n2)CC1	2.1	2900	2.7
CCCCCCOC(=O)N1CCN(C(=O)[C@H](CCC(=O)O)NC(=O)c2cc(N3CCC(N4CCCC4)CC3)cc(-c3ccccc3)n2)CC1	2.6	1200	2.3
CCCCCCOC(=O)N1CCN(C(=O)[C@H](CCC(=O)O)NC(=O)c2cc(NCCOC)cc(-c3ccccc3)n2)CC1	11	7300	9.6
CCCCCCOC(=O)N1CCN(C(=O)[C@H](CCC(=O)O)NC(=O)c2cc(OCCN)cc(-c3ccccc3)n2)CC1	8.4	4500	7.9
CCCCCOC(=O)N1CCN(C(=O)[C@H](CCC(=O)O)NC(=O)c2cc(OC(=O)N(C)C)cc(-c3ccccc3)n2)CC1	5.5	2900	1.7
CCCCCOC(=O)N1CCN(C(=O)[C@H](CCC(=O)O)NC(=O)c2cc(NC(=O)C(F)(F)F)cc(-c3ccccc3)n2)CC1	9.1	8200	8.2
CCOC(=O)N1CCN(C(=O)[C@H](CCC(=O)O)NC(=O)c2cc(O)cc(-c3ccccc3)n2)CC1	62	24000	41
CCCCCOC(=O)N1CCN(C(=O)[C@H](CCC(=O)O)NC(=O)c2cc(NC(=O)OCC)cc(-c3ccccc3)n2)CC1	11	9300	15

Second part, led by results:

Ki (P2Y purinoceptor 12) [nM]	IC50 [1] [nM]	SMILES	Ratio IC50 (Platelet)
5.8	530	CCCCCOC(=O)N1CCN(C(=O)[C@H](CCC(=O)O)NC(=O)c2cc(C(=O)N3CCN(C)CC3)cc(-c3ccccc3)n2)CC1	0.72
5	1900	CCCCOC(=O)N1CCN(C(=O)[C@H](CCC(=O)O)NC(=O)c2cc(N3CCC(N(C)C)CC3)cc(-c3ccccc3)n2)CC1	1.4
4.5	640	CCCCCCOC(=O)N1CCN(C(=O)[C@H](CCC(=O)O)NC(=O)c2cc(OCC3CCNCC3)cc(-c3ccccc3)n2)CC1	1.3
1.3	7400	CCCCCOC(=O)N1CCN(C(=O)[C@H](CCC(=O)O)NC(=O)c2cc(OCC3CCN(C(=O)OCC)CC3)cc(-c3ccccc3)n2)CC1	5.1
7.6	4000	CCCCOC(=O)N1CCN(C(=O)[C@H](CCC(=O)O)NC(=O)c2cc(OCC3CCN(C(=O)OCC)CC3)cc(-c3ccccc3)n2)CC1	2.2
6.9	2900	CCCCOC(=O)N1CCN(C(=O)[C@H](CCC(=O)O)NC(=O)c2cc(OCCCO)cc(-c3ccccc3)n2)CC1	5.1
1.7	760	CCCCOC(=O)N1CCN(C(=O)[C@H](CCC(=O)O)NC(=O)c2cc(OC(=O)N3CCOCC3)cc(-c3ccccc3)n2)CC1	0.75
7.6	3300	CCCCOC(=O)N1CCN(C(=O)[C@H](CCC(=O)O)NC(=O)c2cc(OC3CCN(S(=O)(=O)CC)CC3)cc(-c3ccccc3)n2)CC1	3.1
10	880	CCCCOC(=O)N1CCN(C(=O)[C@H](CCC(=O)O)NC(=O)c2cc(OC3CCN(C(C)C)CC3)cc(-c3ccccc3)n2)CC1	0.75
5.9	2200	CCCCOC(=O)N1CCN(C(=O)[C@H](CCC(=O)O)NC(=O)c2cc(OCCCOC)cc(-c3ccccc3)n2)CC1	3.9
2.5	2000	CCCCOC(=O)N1CCN(C(=O)[C@H](CCC(=O)O)NC(=O)c2cc(OC3CCN(C)CC3)cc(-c3ccccc3)n2)CC1	1.9
5.3	3000	CCCCOC(=O)N1CCN(C(=O)[C@H](CCC(=O)O)NC(=O)c2cc(OCC3CCN(S(=O)(=O)CC)CC3)cc(-c3ccccc3)n2)CC1	2.8
7	480	CCCCCOC(=O)N1CCN(C(=O)[C@H](CCC(=O)O)NC(=O)c2cc(OC3CCN(C(C)C)CC3)cc(-c3ccccc3)n2)CC1	0.68
3.9	2100	CCCCOC(=O)N1CCN(C(=O)[C@H](CCC(=O)O)NC(=O)c2cc(OCC3CCN(C(C)=O)CC3)cc(-c3ccccc3)n2)CC1	1.4
2.5	1000	CCCCOC(=O)N1CCN(C(=O)[C@H](CCC(=O)O)NC(=O)c2cc(OCCC3CCCNC3)cc(-c3ccccc3)n2)CC1 (stereo partly specified)	0.67
12	2100	CCCCOC(=O)N1CCN(C(=O)[C@H](CCC(=O)O)NC(=O)c2cc(OC3CCN(C(=O)C(F)(F)F)CC3)cc(-c3ccccc3)n2)CC1	3.4
3.5	910	CCCCOC(=O)N1CCN(C(=O)[C@H](CCC(=O)O)NC(=O)c2cc(N3CCC(N)CC3)cc(-c3ccccc3)n2)CC1	1.2
3.3	7200	CCCCOC(=O)N1CCN(C(=O)[C@H](CCC(=O)O)NC(=O)c2cc(N3CCOCC3)cc(-c3ccccc3)n2)CC1	11
